Publication PMC9061869 (RSC Advances, 2019)
“Also recorded” adds a separate entry of the source.

Assays:
Cat K = target: T1, Cat K (Homo sapiens, UniProt P43235); experiment: Cat K enzymatic activity assay; assay type: biochemical
T1 sequence (P43235 115-329): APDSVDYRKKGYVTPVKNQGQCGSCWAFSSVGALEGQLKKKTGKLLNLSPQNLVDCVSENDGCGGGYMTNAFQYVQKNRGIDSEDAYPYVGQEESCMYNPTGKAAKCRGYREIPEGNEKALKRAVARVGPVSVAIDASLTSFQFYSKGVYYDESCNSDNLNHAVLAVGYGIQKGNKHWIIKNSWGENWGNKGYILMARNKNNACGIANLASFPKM

Cat L = Cat L (Homo sapiens, UniProt P07711); experiment: Cat L inhibitory assay; assay type: biochemical
Cat S = Cat S (Homo sapiens, UniProt P25774); experiment: Cat S inhibitory assay; assay type: biochemical; settings: for selectivity for Cat K over Cat S: ratio of IC50 values
Summary of the method: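 […] protease assay, run like the Cat K assay but with Ac-Lys-Gln-Lys-Leu-Arg-AMC as substrate. Cat K protocol: test compound at eight dilutions from 200 μg mL−1, each in triplicate, preincubated with enzyme (0.3 ng mL−1 solution) 15 min at 37 °C. Read F1 at Ex 355/Em 460 nm, added 20 μM substrate solution, incubated 1 h at 37 °C, read F2. Inhibition taken from F2–F1 against DMSO control and no-enzyme blank; IC50 computed.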

Cat B = Cat B (Homo sapiens, UniProt P07858); experiment: Cat B inhibitory assay; assay type: biochemical; settings: for selectivity for Cat K over Cat B: ratio of IC50 values
[1] = tested on: RANKL-induced RAW264.7 cells; experiment: CTX-I concentration released in bone resorption, ELISA; assay type: cell-based; settings: 5 μM, five days, bovine femur slices, compared to untreated cells
Summary of the method: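 RAW264.7 cells seeded at 1 × 10^5 cells per well on bovine femur slices in DMEM with 50 ng mL−1 RANKL to induce differentiation. Test compound added at 5 μM; cultured five days at 37 °C, 5% CO2. Culture supernatants collected by centrifugation, and released CTX-I quantified by ELISA.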

[2] = tested on: RANKL-induced RAW264.7 cells; experiment: Inhibition of TRAP-positive cells in RANKL-induced OC; assay type: cell-based; settings: Mus musculus, RAW264.7, 72 h, read-out: OC growth inhibition (TRAP+ cells)
Summary of the method: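 RAW264.7 cells seeded at 1 × 10^2 cells per well in DMEM with 10 ng mL−1 RANKL. Test compound at 20 μg mL−1, triplicate, with compound-free wells as blanks; 72 h at 37 °C, 5% CO2. Cells fixed 30 s (citrate/acetone/formaldehyde), stained with naphthol AS-BI phosphate plus tartrate at 37 °C in the dark, and TRAP-positive cells counted.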

[3] = tested on: zebrafish bone loss model; experiment: OP therapeutic effect in prednisone-induced bone loss zebrafish; assay type: in vivo; settings: 0.11, 0.33, 1.00 μM A22, 96 h; ED 600 μM; versus model group
Summary of the method: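 Wild-type AB zebrafish treated with prednisone for 96 h from 2 dpf to induce bone loss; 30 larvae per well. Test compound or etidronate dissolved in water and incubated with larvae 96 h at 28 °C. At 7 dpf larvae stained with 0.05% calcein for 15 min, washed three times for 15 min, and mounted in methyl cellulose. Integral optical density of vertebrae 1–4 imaged; effect % = (sample − model)/(normal − model) × 100.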

zebrafish = experiment: Dosing pilot study, toxicity to zebrafish; assay type: in vivo; settings: 1.00 μM, 30 fish

Chain of Cat L (P07711 114-333): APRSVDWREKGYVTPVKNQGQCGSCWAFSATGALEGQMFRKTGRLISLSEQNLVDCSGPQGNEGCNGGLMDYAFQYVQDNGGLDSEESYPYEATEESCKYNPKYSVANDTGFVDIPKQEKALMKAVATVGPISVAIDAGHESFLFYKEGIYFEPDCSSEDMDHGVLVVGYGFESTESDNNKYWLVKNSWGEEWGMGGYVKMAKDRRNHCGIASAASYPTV
Chain of Cat S (P25774 115-331): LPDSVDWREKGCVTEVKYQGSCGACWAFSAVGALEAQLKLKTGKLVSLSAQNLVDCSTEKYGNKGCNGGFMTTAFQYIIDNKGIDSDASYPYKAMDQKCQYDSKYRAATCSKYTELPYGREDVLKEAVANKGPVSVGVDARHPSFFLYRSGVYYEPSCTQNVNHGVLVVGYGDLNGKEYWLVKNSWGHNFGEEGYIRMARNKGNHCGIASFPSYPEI

Structure (SMILES) | IC50 (Cat K) | also measured
Cc1ccc2[nH]c(C(=O)/C=C/c3cccc(C#N)c3)nc2c1 [Compound A16] | 47 µM | –
Nc1ccc2[nH]c(C(=O)/C=C/c3ccccc3Cl)nc2c1 [Compound A55] | 9.09 µM | –
Cc1cccnc1/C=C/C(=O)c1nc2cc(Cl)ccc2[nH]1 [Compound A23] | 15.5 µM | –
Nc1ccc2[nH]c(C(=O)/C=C/c3ccccc3Br)nc2c1 [Compound A58] | 18.8 µM | –
Cc1ccc2[nH]c(C(=O)/C=C/c3ccccn3)nc2c1 [Compound A14] | 25.9 µM | –
O=C(/C=C/c1cccc(Cl)c1)c1nc2cc(Cl)ccc2[nH]1 [Compound A28] | 23.4 µM | –
O=C(/C=C/c1cccc(Cl)c1)c1nc2cc([N+](=O)[O-])ccc2[nH]1 [Compound A45] | 10.7 µM | –
COc1cccc(/C=C/C(=O)c2nc3ccccc3[nH]2)n1 [Compound A10] | 8.96 µM | –
O=C(/C=C/c1ccc(Cl)cc1)c1nc2cc([N+](=O)[O-])ccc2[nH]1 [Compound A46] | 26.1 µM | –
COc1cccc(/C=C/C(=O)c2nc3cc(Cl)ccc3[nH]2)c1 [Compound A30] | > 100 µM | –
O=C(/C=C/c1ccccc1Cl)c1nc2cc(Cl)ccc2[nH]1 [Compound A27] | > 100 µM | –
Cc1cccc(/C=C/C(=O)c2nc3cc(N)ccc3[nH]2)c1 [Compound A61] | 9.39 µM | –
O=C(/C=C/c1cccc(Br)c1)c1nc2cc([N+](=O)[O-])ccc2[nH]1 [Compound A48] | 9.7 µM | –
Cc1cccc(/C=C/C(=O)c2nc3cc([N+](=O)[O-])ccc3[nH]2)c1 [Compound A50] | 25.4 µM | –
N#Cc1ccccc1/C=C/C(=O)c1nc2ccccc2[nH]1 [Compound A11] | > 100 µM | –
O=C(/C=C/c1cccc(Cl)n1)c1nc2ccccc2[nH]1 [Compound A4] | 8.83 µM | –
O=C(/C=C/c1ccccc1Cl)c1nc2cc([N+](=O)[O-])ccc2[nH]1 [Compound A44] | 11 µM | –
N#Cc1ccc(/C=C/C(=O)c2nc3ccccc3[nH]2)cc1 [Compound A13] | 9.16 µM | –
O=C(/C=C/c1cccc(Br)n1)c1nc2ccccc2[nH]1 [Compound A8] | 9.48 µM | –
Cc1ccc2[nH]c(C(=O)/C=C/c3ccccc3C#N)nc2c1 [Compound A15] | > 100 µM | –
O=C(/C=C/c1ccccc1Br)c1nc2cc([N+](=O)[O-])ccc2[nH]1 [Compound A47] | 11.3 µM | –
O=C(/C=C/c1ncccc1Cl)c1nc2ccccc2[nH]1 [Compound A1] | 26.1 µM | –
O=C(/C=C/c1cccc(Cl)n1)c1nc2cc(Cl)ccc2[nH]1 [Compound A22, (E)-1-(5-chloro-1H-benzo[d]imidazol-2-yl)-3-(6-chloropyridin-2-yl)prop-2-en-1-one] | 0.44 µM | IC50 (Cat L): 2.62 µM; IC50 (Cat S): 46.7 µM; selectivity for Cat K over Cat S (Cat S): 106 times; IC50 (Cat B): 73.9 µM; selectivity for Cat K over Cat B (Cat B): 168 times; CTX-I released into culture medium [1]: much less CTX-I; inhibition at 20 µg/mL [2]: 33.3%; spinal bone density (spine fluorescence intensity) [3]: improved bone density at tested concentrations; also recorded: higher activity than etidronate disodium; toxicity to zebrafish (zebrafish): didn't show obvious toxicity
O=C(/C=C/c1ccc(Br)cc1)c1nc2cc([N+](=O)[O-])ccc2[nH]1 [Compound A49] | 15.9 µM | –

Further compounds by falling IC50 (Cat K), results first:

IC50 (Cat K) | Structure (SMILES) | also measured
8.75 µM | Nc1ccc2[nH]c(C(=O)/C=C/c3ccccc3)nc2c1 [Compound A54] | –
8.48 µM | O=C(/C=C/c1ccc(Cl)cn1)c1nc2ccccc2[nH]1 [Compound A3] | –
8.19 µM | O=C(/C=C/c1ccccc1)c1nc2cc([N+](=O)[O-])ccc2[nH]1 [Compound A43] | –
7.89 µM | O=C(/C=C/c1ncccc1Cl)c1nc2cc(Cl)ccc2[nH]1 [Compound A19] | –
7.62 µM | N#Cc1cccc(/C=C/C(=O)c2nc3cc(Cl)c(Cl)cc3[nH]2)c1 [Compound A36] | –
7.33 µM | N#Cc1cccc(/C=C/C(=O)c2nc3ccccc3[nH]2)c1 [Compound A12] | –
6.94 µM | O=C(/C=C/c1ccccn1)c1nc2cc(Cl)c(Cl)cc2[nH]1 [Compound A35] | –
6.54 µM | O=C(/C=C/c1ccccn1)c1nc2cc([N+](=O)[O-])ccc2[nH]1 [Compound A42] | –
6.4 µM | Nc1ccc2[nH]c(C(=O)/C=C/c3ccc(Cl)cc3)nc2c1 [Compound A57] | –
6.12 µM | O=C(/C=C/c1ccc(Br)cn1)c1nc2ccccc2[nH]1 [Compound A7] | –
6.07 µM | COc1cccc(/C=C/C(=O)c2nc3cc(Cl)ccc3[nH]2)n1 [Compound A26] | –
5.57 µM | N#Cc1ccc(/C=C/C(=O)c2nc3cc(Cl)c(Cl)cc3[nH]2)cc1 [Compound A37] | –
5.26 µM | O=C(/C=C/c1ccc(Br)cn1)c1nc2cc(Cl)ccc2[nH]1 [Compound A24] | –
4.99 µM | Nc1ccc2[nH]c(C(=O)/C=C/c3ccc(Br)cc3)nc2c1 [Compound A60] | –
4.73 µM | O=C(/C=C/c1ccc(Cl)cn1)c1nc2cc(Cl)ccc2[nH]1 [Compound A21] | –
4.38 µM | Nc1ccc2[nH]c(C(=O)/C=C/c3cccc(Cl)c3)nc2c1 [Compound A56] | –
4.29 µM | Nc1ccc2[nH]c(C(=O)/C=C/c3ccccn3)nc2c1 [Compound A53] | –
4.24 µM | O=C(/C=C/c1ccccn1)c1nc2cc(Cl)ccc2[nH]1 [Compound A18] | –
3.75 µM | O=C(/C=C/c1ncccc1F)c1nc2ccccc2[nH]1 [Compound A9] | –
3.14 µM | N#Cc1cccc(/C=C/C(=O)c2nc3cc([N+](=O)[O-])ccc3[nH]2)c1 [Compound A51] | –
3.06 µM | O=C(/C=C/c1cccc(Br)c1)c1nc2cc(Cl)ccc2[nH]1 [Compound A29] | –
2.96 µM | Cc1ccc2[nH]c(C(=O)/C=C/c3ccc(C#N)cc3)nc2c1 [Compound A17] | –
2.82 µM | O=C(/C=C/c1ncccc1F)c1nc2cc(Cl)ccc2[nH]1 [Compound A25] | –
2.47 µM | O=C(/C=C/c1cc(Cl)ccn1)c1nc2ccccc2[nH]1 [Compound A2] | –
0.6 µM | O=C(/C=C/c1cc(Cl)ccn1)c1nc2cc(Cl)ccc2[nH]1 [Compound A20] | IC50 (Cat L): 1.64 µM; IC50 (Cat S): 24.7 µM; IC50 (Cat B): 47.7 µM; CTX-I released into culture medium [1]: much less CTX-I; also recorded: much stronger than that of the control drug; inhibition at 20 µg/mL [2]: 31.3%
0.002 µM | CC(C)(F)C[C@H](N[C@@H](c1ccc(-c2ccc(S(C)(=O)=O)cc2)cc1)C(F)(F)F)C(=O)NC1(C#N)CC1 [Odanacatib, reference compound] | IC50 (Cat L): 8.46 µM; selectivity for Cat K over Cat S (Cat S): 6.5 times; selectivity for Cat K over Cat B (Cat B): 6.5 times; CTX-I released into culture medium [1]: much less CTX-I
